Results: publication PMC3886125 (Molecular nutrition & food research, 2012)
Marks after values point to notes of the source that are not given here. One block for each compound: values may come before it.

Tests used:
[1] = Xanthones in serum; type: in vivo, Balb/c nu/nu mice; settings: for Identified in serum by HPLC-MS: mice fed diet with α-MG, not detected by HPLC-DAD
[2] = Xanthones in tumor tissue; type: in vivo, Balb/c nu/nu mice; settings: for Tumor at 2 weeks, Free / Tumor at 4 weeks, Free / Tumor at 2 weeks, Conjugates / Tumor at 4 weeks, Conjugates: tumor tissue, diet 901 mg/kg xanthones; for Tumor at 2 weeks, Free / Tumor at 2 weeks, Conjugates: 2 weeks after injection of HT-29 cells; for Tumor at 4 weeks, Free / Tumor at 4 weeks, Conjugates: 4 weeks after injection of HT-29 cells; for Tumor at 2 weeks, Conjugates / Tumor at 4 weeks, Conjugates: nd = not detected; for Share of total xanthones in tumors: tentatively identified
[3] = system: β-catenin; assay: β-catenin content in HT-29 cells by ELISA; type: cell-based, human; settings: 24 h
Method in brief: (§1)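 HT-29 cells were seeded at 2 × 10⁵ cells/well in 6-well dishes. At 70% confluence, monolayers got basal McCoy's medium without or with test compound (6 and 12 µmol/L) for 24 h at 37°C. Cells were washed twice with ice-cold PBS and pelleted (800 × g, 4°C, 10 min), then lysed in ice-cold lysis buffer. Protein was measured with a commercial ELISA kit. Data are means ± SD versus control, compared by Welch's unpaired t-test.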

[4] = human subjects after mangosteen juice blend containing 94 mg/mL α-MG; cited from earlier work
[5] = system: BcL-2; assay: BcL-2 in tumor tissue homogenates by ELISA; type: in vivo, Balb/c nu/nu mice; settings: mice fed diet with α-MG; 4 weeks after injection of cells; control diet 17.2 ±0.8
[6] = Food intake and body weight of mice fed diet with α-MG; type: in vivo, Balb/c nu/nu mice; settings: 845 mg/kg α-MG (901 mg total xanthones/kg) in the diet
Method in brief: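 Female athymic Balb/c nu/nu mice arrived at 4 weeks of age and were acclimated 4 days on AIN-93G diet. They were randomized (n = 24/group) to γ-irradiated AIN-93G without or with a nominal 900 mg/kg test compound, given ad libitum; actual diet content was determined by extraction. Food intake, appearance/behaviour and body weight were checked after 3 and 7 days. Groups were compared by one-way ANOVA with Dunnett's post-test.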

[7] = rats, gastric administration of 20 mg/kg in water containing 2% ethanol plus 2% Tween-80; cited from earlier work
[8] = system: BcL-2; assay: BcL-2 content in HT-29 cells by ELISA; type: cell-based, human; settings: 24 h
Method in brief: as §1

[9] = system: HT-29 cells; assay: HT-29 colon cell xenograft growth in mice fed diet with α-MG; type: in vivo, Balb/c nu/nu mice; settings: diet 900 mg α-MG/kg
[10] = system: β-catenin; assay: β-catenin in tumor tissue homogenates by ELISA; type: in vivo, Balb/c nu/nu mice; settings: mice fed diet with α-MG; 4 weeks after injection of cells; control diet 19.1 ± 1.9
[11] = Xanthones in liver; type: in vivo, Balb/c nu/nu mice; settings: control- and tumor-bearing mice; tentatively identified
[12] = 6 µmol/L, preconfluent HT-29 cells
[13] = 2 weeks after injection of HT-29 cells
[14] = 4 weeks after injection of HT-29 cells

Identified in serum by HPLC-MS [1]: Low concentrations | Tumor at 2 weeks, Free [2]: 0.22 ± 0.09 ^a) µg/g | Tumor at 4 weeks, Free [2]: 0.32 ± 0.11 ^a) µg/g
Structure (SMILES): COc1c(O)cc2oc3cc4c(c(O)c3c(=O)c2c1CC=C(C)C)C=CC(C)(C)O4 [9-Hydroxycalabaxanthone]

Structure (SMILES): COc1c(O)cc2oc3cc(O)c(CC=C(C)C)c(O)c3c(=O)c2c1CC=C(C)C [α-MG, α-mangostin]
Decrease of β-catenin vs vehicle only [3, 12]: 24 ± 2% | Cellular content of β-catenin less than control cultures ([3]; 12 µmol/L, HT-29 cells): 39 ± 3% | Cmax of free α-MG in plasma [4]: 3.1 µM | BcL-2 concentration in tumors [5]: 3.9 ± 0.5 pg/mg protein | Concentration of conjugated α-MG in serum ([1]; mice with tumors for 2 weeks): 1000 ± 100 ng/mL | α-MG in serum, without enzyme treatment (free) ([1]; nontumor-bearing and tumor-bearing mice fed diet with α-MG for 5 weeks): 15 ± 1 ng/mL | Concentration of total α-MG in serum ([1]; nontumor-bearing mice, 4 weeks, glucuronidase/sulfatase treated): 1900 ± 300 ng/mL | Body weight [6]: not significantly altered | Food intake [6]: not significantly altered | Absorption [7]: extremely low | Decrease of BcL-2 vs vehicle only [8, 12]: 27 ± 3% | Cellular content of BcL-2 less than control cultures ([8]; 12 µmol/L, HT-29 cells): 44 ± 4% | Tumor mass less than control diet [9, 13]: 27% | Tumor volume less than in mice fed the diet without α-MG [9, 13]: 41% | Tumor mass less than control diet [9, 14]: 41% | Tumor volume less than in mice fed the diet without α-MG [9, 14]: 36% | β-catenin concentration in tumors [10]: 11.2 ± 0.7 pg/mg protein | Share of tumor α-MG that is conjugated ([2]; 2 weeks postinjection): 60% | Free and conjugated α-MG concentration in tumor tissue ([2]; 4 weeks postinjection): 3.6 ± 0.1 | Share of tumor α-MG that is conjugated ([2]; 4 weeks postinjection): 52% | Tumor at 2 weeks, Free [2]: 0.51 ± 0.02 ^b) µg/g | Tumor at 2 weeks, Conjugates [2]: 0.76 ± 0.03 ^c) µg/g | Tumor at 4 weeks, Free [2]: 1.71 ± 0.06 ^a) µg/g | Tumor at 4 weeks, Conjugates [2]: 1.87 ± 0.06 ^a) µg/g

Structure (SMILES): COc1cc2oc3cc(O)c(OC)c(CC=C(C)C)c3c(=O)c2c(O)c1CC=C(C)C [β-MG, β-mangostin]
Identified in serum by HPLC-MS [1]: Low concentrations | Share of the total xanthones in the liver [11]: approx. 85% | Share of total xanthones in tumors ([2]; 2 weeks after injection): 41% | Phase II conjugates as share of tumor β-MG ([2]; 4 weeks): 40% | Share of total xanthones in tumors ([2]; 4 weeks after injection): 45% | Tumor at 2 weeks, Free [2]: 1.54 ± 0.16 ^b) µg/g | Tumor at 2 weeks, Conjugates [2]: not detected | Tumor at 4 weeks, Free [2]: 2.68 ± 0.17 ^a) µg/g | Tumor at 4 weeks, Conjugates [2]: 1.83 ± 0.17 ^b) µg/g
